The values that follow come from ChEMBL document CHEMBL4145619, “Computer-Assisted Discovery of Retinoid X Receptor Modulating Natural Products and Isofunctional Mimetics” (J Med Chem, 2018).

Data set [1] addresses T1, Nuclear receptor subfamily 1 group I member 3 (Homo sapiens, UniProt Q14994).
T1 sequence (Q14994 whole entry): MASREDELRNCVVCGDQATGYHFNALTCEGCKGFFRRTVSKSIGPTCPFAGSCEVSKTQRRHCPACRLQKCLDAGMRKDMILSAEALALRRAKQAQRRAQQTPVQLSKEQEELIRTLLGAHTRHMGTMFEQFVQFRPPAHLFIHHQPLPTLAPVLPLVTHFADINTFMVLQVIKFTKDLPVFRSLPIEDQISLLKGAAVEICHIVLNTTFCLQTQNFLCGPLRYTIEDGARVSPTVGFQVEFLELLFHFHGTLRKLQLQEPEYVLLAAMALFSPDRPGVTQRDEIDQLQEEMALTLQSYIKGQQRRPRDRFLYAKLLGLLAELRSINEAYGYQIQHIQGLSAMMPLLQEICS
Nature of the data set: Transactivation of human Gal4-fused CAR LBD expressed in HEK293T cells at 30 uM after 12 to 14 hrs by dual-glo luciferase assay. In kind it is cell-based. The method, boiled down: (§1)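 Single-concentration selectivity profiling in Gal4-hybrid reporter gene assays in HEK293T cells. Each nuclear receptor construct (RAR, PPAR, LXR, FXR, CAR, VDR, PXR, RXR) was tested at 30 μM.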

Data set [2] has as its target T2, Retinoic acid receptor beta (Homo sapiens) (UniProt P10826).
T2 sequence (whole entry): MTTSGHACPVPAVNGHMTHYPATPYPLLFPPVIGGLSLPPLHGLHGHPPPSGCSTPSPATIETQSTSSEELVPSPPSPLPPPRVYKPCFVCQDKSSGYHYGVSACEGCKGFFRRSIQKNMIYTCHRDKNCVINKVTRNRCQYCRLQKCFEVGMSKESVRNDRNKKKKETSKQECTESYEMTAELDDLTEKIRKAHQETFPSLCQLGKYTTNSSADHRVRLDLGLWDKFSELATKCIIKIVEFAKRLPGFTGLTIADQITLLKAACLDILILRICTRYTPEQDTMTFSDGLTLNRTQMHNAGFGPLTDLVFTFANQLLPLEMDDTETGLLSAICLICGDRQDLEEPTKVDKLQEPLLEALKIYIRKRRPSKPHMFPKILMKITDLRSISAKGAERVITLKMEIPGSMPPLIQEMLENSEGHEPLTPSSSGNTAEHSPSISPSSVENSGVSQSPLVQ
Put plainly: Transactivation of human Gal4-fused RARbeta LBD expressed in HEK293T cells at 30 uM after 12 to 14 hrs by dual-glo luciferase assay. In kind it is cell-based. In outline: as §1

Calls of active or inactive are those of the source. The calls are words filed in the database; no cut-off is given here.

Turning to `CC1=C2[C@H](/C=C(\C)C(=O)O)CC[C@@H](C)[C@H]2CC1` [VALERENIC ACID], the Activity entry in data set [1] is listed as “Not Active”. For the same molecule, in data set [2], the result was inactive.
